Test results: ChEMBL document CHEMBL1156852, “Synthesis and biological evaluation of simple methoxylated chalcones as anticancer, anti-inflammatory and antioxidant agents” (Bioorg Med Chem, 2010)

How the values were obtained:
ACHN [1] = assay: Growth inhibition of human ACHN cells at 10 uM after 48 hrs by propidium iodide assay; settings: read-out: GI
PANC-1 [2] = assay: Growth inhibition of human PANC1 cells at 10 uM after 48 hrs by propidium iodide assay; settings: PANC-1, 48 h, read-out: GI
[3] = system: Radical scavenging activity; assay: Antioxidant activity assessed as radical DPPH scavenging activity at 1 mM/mL; assay type: functional
How it was run: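 DPPH radical scavenging by the Blois method. Compound stock solutions (1 mM) were mixed with 0.3 mM DPPH in methanol in a 3 mL total reaction and left to react at room temperature.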

Calu-1 [4] = assay: Growth inhibition of human Calu1 cells at 10 uM after 24 hrs by propidium iodide assay; assay type: functional; settings: Calu-1, 24 h, read-out: GI
THP-1 [5] = assay: Antiinflammatory activity in human THP1 cells assessed as inhibition of LPS-induced TNFalpha release at 10 uM preincubated for 30 mins before LPS challenge by ELISA; assay type: functional
HCT-116 [6] = assay: Growth inhibition of human HCT116 cells at 10 uM after 48 hrs by propidium iodide assay; settings: HCT-116, 48 h, read-out: GI
THP-1 [7] = assay: Antiinflammatory activity in human THP1 cells assessed as inhibition of LPS-induced IL6 release at 10 uM preincubated for 30 mins before LPS challenge by ELISA; assay type: functional
[8] = Toxicity against […] assessed as cell growth; assay type: cell-based; parameters: concentration or dose not given beside the values
NCI-H460 [9] = assay: Growth inhibition of human H460 cells at 10 uM after 24 hrs by propidium iodide assay; assay type: functional; settings: NCI-H460, 24 h, read-out: GI
NCI-H460 [10] = assay: Growth inhibition of human H460 cells at 700 nM after 48 hrs by propidium iodide assay; settings: NCI-H460, 48 h, read-out: GI
Calu-1 [11] = assay: Growth inhibition of human Calu1 cells at 700 nM after 24 hrs by propidium iodide assay; assay type: functional; settings: Calu-1, 24 h, read-out: GI
ACHN [12] = assay: Growth inhibition of human ACHN cells at 700 nM after 48 hrs by propidium iodide assay; settings: read-out: GI
PANC-1 [13] = assay: Growth inhibition of human PANC1 cells at 700 nM after 48 hrs by propidium iodide assay; settings: PANC-1, 48 h, read-out: GI
HCT-116 [14] = assay: Growth inhibition of human HCT116 cells at 700 nM after 48 hrs by propidium iodide assay; settings: HCT-116, 48 h, read-out: GI
ACHN [15] = assay: Growth inhibition of human ACHN cells at 500 nM after 48 hrs by propidium iodide assay; settings: read-out: GI
HCT-116 [16] = assay: Growth inhibition of human HCT116 cells at 500 nM after 48 hrs by propidium iodide assay; settings: HCT-116, 48 h, read-out: GI
PANC-1 [17] = assay: Growth inhibition of human PANC1 cells at 500 nM after 24 hrs by propidium iodide assay; assay type: functional; settings: PANC-1, 24 h, read-out: GI
Calu-1 [18] = assay: Growth inhibition of human Calu1 cells at 500 nM after 24 hrs by propidium iodide assay; assay type: functional; settings: Calu-1, 24 h, read-out: GI
NCI-H460 [19] = assay: Growth inhibition of human H460 cells at 500 nM after 48 hrs by propidium iodide assay; settings: NCI-H460, 48 h, read-out: GI
THP-1 [20] = assay: Antiinflammatory activity in human THP1 cells assessed as inhibition of LPS-induced IL6 release at 1 uM preincubated for 30 mins before LPS challenge by ELISA; assay type: functional
How it was run: (§1)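 PMA-differentiated THP-1 cells grown in RPMI 1640 with 10% FBS, penicillin and streptomycin. Compounds in 0.5% DMSO were added and preincubated 30 min at 37 °C, then cells were stimulated with E. coli 0127:B8 LPS. Released cytokine was quantified with a BD Biosciences kit per the manufacturer. Percent inhibition of release was calculated versus control. Cytotoxicity was checked in parallel by CCK-8.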

THP-1 [21] = assay: Antiinflammatory activity in human THP1 cells assessed as inhibition of LPS-induced TNFalpha release at 1 uM preincubated for 30 mins before LPS challenge by ELISA; assay type: functional
How it was run: as §1

Work on COc1cc(/C=C/C(=O)c2ccccc2)cc(OC)c1OC yielded an inhibition of growth at 10 µM (ACHN [1]) of 33%, an inhibition of growth at 10 µM (PANC-1 [2]) of 7% and an Activity [3] of 47.2%. It also gave an inhibition of growth at 10 µM (Calu-1 [4]) of 7%, an inhibition at 10 µM (THP-1 [5]) of 100% and an inhibition of growth at 10 µM (HCT-116 [6]) of 0%. It also gave an inhibition at 10 µM (THP-1 [7]) of 100%, an Activity [8] of 73% and an inhibition of growth at 10 µM (NCI-H460 [9]) of 15%.

With CN1CC[C@H](c2c(O)cc(O)c3c(=O)cc(-c4ccccc4Cl)oc23)[C@H](O)C1 [ALVOCIDIB] the inhibition of growth at 0.7 µM (NCI-H460 [10]) was 84%, the inhibition of growth at 0.7 µM (Calu-1 [11]) was 68% and the inhibition of growth at 0.7 µM (ACHN [12]) was 68%. For the same compound, the inhibition of growth at 0.7 µM (PANC-1 [13]) was 75% and the inhibition of growth at 0.7 µM (HCT-116 [14]) was 71%.

COc1ccc(/C=C/C(=O)c2ccccc2)c(OC)c1 showed an inhibition of growth at 10 µM (ACHN [1]) of 93%, an inhibition of growth at 10 µM (PANC-1 [2]) of 94% and an Activity [3] of 38%. It also gave an inhibition of growth at 10 µM (Calu-1 [4]) of 91%, an inhibition at 10 µM (THP-1 [5]) of 98% and an inhibition of growth at 10 µM (HCT-116 [6]) of 95%. For the same compound, the inhibition at 10 µM (THP-1 [7]) was 100%, the Activity [8] was 79% and the inhibition of growth at 10 µM (NCI-H460 [9]) was 92%.

Work on Nc1ccn([C@@H]2O[C@H](CO)[C@@H](O)C2(F)F)c(=O)n1 [GEMCITABINE] yielded an inhibition of growth at 0.5 µM (ACHN [15]) of 70%, an inhibition of growth at 0.5 µM (HCT-116 [16]) of 76% and an inhibition of growth at 0.5 µM (PANC-1 [17]) of 71%. It also gave an inhibition of growth at 0.5 µM (Calu-1 [18]) of 70% and an inhibition of growth at 0.5 µM (NCI-H460 [19]) of 68%.

C[C@@H]1C[C@H]2[C@@H]3CCC4=CC(=O)C=C[C@]4(C)[C@@]3(F)[C@@H](O)C[C@]2(C)[C@@]1(O)C(=O)CO [DEXAMETHASONE] showed an inhibition at 1 µM (THP-1 [20]) of 84%, an inhibition at 1 µM (THP-1 [21]) of 73% and an Activity [8] of 0%.

Compound COc1ccc(/C=C/C(=O)c2ccc(OC)cc2OC)c(OC)c1 has an inhibition of growth at 10 µM (ACHN [1]) of 48%, an inhibition of growth at 10 µM (PANC-1 [2]) of 43% and an Activity [3] of 31.3%. It also gave an inhibition of growth at 10 µM (Calu-1 [4]) of 32%, an inhibition at 10 µM (THP-1 [5]) of 2% and an inhibition of growth at 10 µM (HCT-116 [6]) of 31%. It also gave an inhibition at 10 µM (THP-1 [7]) of 81%, an Activity [8] of 35% and an inhibition of growth at 10 µM (NCI-H460 [9]) of 38%.

In the case of COc1ccc(C(=O)/C=C/c2ccc(OC)cc2OC)cc1, the inhibition of growth at 10 µM (ACHN [1]) is reported as 45%, the inhibition of growth at 10 µM (PANC-1 [2]) is reported as 36% and the Activity [3] is reported as 32.3%. It also gave an inhibition of growth at 10 µM (Calu-1 [4]) of 31%, an inhibition at 10 µM (THP-1 [5]) of 0% and an inhibition of growth at 10 µM (HCT-116 [6]) of 37%. The inhibition at 10 µM (THP-1 [7]) was 39%, the Activity [8] was 29% and the inhibition of growth at 10 µM (NCI-H460 [9]) was 38%.

For COc1ccc(/C=C/C(=O)c2ccc(Cl)cc2Cl)c(OC)c1, the inhibition of growth at 10 µM (ACHN [1]) was 35%, the inhibition of growth at 10 µM (PANC-1 [2]) was 35% and the Activity [3] was 11.3%. The inhibition of growth at 10 µM (Calu-1 [4]) was 30%, the inhibition at 10 µM (THP-1 [5]) was 0% and the inhibition of growth at 10 µM (HCT-116 [6]) was 26%. For the same compound, the inhibition at 10 µM (THP-1 [7]) was 6%, the Activity [8] was 2% and the inhibition of growth at 10 µM (NCI-H460 [9]) was 29%.

COc1ccc(/C=C/C(=O)c2ccc(Cl)cc2)c(OC)c1 showed an inhibition of growth at 10 µM (ACHN [1]) of 28%, an inhibition of growth at 10 µM (PANC-1 [2]) of 29% and an Activity [3] of 26.4%. The inhibition of growth at 10 µM (Calu-1 [4]) was 28%, the inhibition at 10 µM (THP-1 [5]) was 0% and the inhibition of growth at 10 µM (HCT-116 [6]) was 22%. For the same compound, the inhibition at 10 µM (THP-1 [7]) was 12%, the Activity [8] was 0% and the inhibition of growth at 10 µM (NCI-H460 [9]) was 29%.

For COc1ccc(O)c(C(C)(C)C)c1.COc1ccc(O)cc1C(C)(C)C, the Activity [3] was 74%.

Work on COc1cc(/C=C/C(=O)c2ccc(Cl)cc2)cc(OC)c1OC yielded an inhibition of growth at 10 µM (ACHN [1]) of 57%, an inhibition of growth at 10 µM (PANC-1 [2]) of 66% and an Activity [3] of 36.5%. It also gave an inhibition of growth at 10 µM (Calu-1 [4]) of 67%, an inhibition at 10 µM (THP-1 [5]) of 98% and an inhibition of growth at 10 µM (HCT-116 [6]) of 92%. It also gave an inhibition at 10 µM (THP-1 [7]) of 100%, an Activity [8] of 79% and an inhibition of growth at 10 µM (NCI-H460 [9]) of 54%.
